Measurements gathered from unrelated publications.
pEC50, pIC50, pKd, pKi: −log10 of the molar value.
CNR2: Cannabinoid receptor 2 (CNR2, Homo sapiens, UniProt P34972)
F10: Coagulation factor X (F10, Homo sapiens, UniProt P00742)
Ribonuclease H1: Ribonuclease H1 (Homo sapiens, UniProt O60930)

SMILES	target	assay	conditions	measurement	result
CCCCC/C=C\[C@H](C)/C=C\C/C=C\Cc1ccccc1CCCC(=O)N[C@H](C)CO	CNR2	β-arrestin recruitment, agonist		pEC50	6.67
CCOC(=O)c1ccc(OC(=O)CCCCCN=C(N)N)cc1	F10	enzyme activity, inhibitor		pIC50	6.10
CCCCC/C=C\[C@H](C)/C=C\C/C=C\Cc1ccccc1CCCC(=O)OC(CO)CO	CNR2	cAMP, agonist		pEC50	5.95
N#CC(C#N)=Cc1ccc([N+](=O)[O-])c(O)c1	Casein kinase I isoform alpha (CSNK1A1, Homo sapiens, UniProt P48729)	binding, SPR		pKd	< 4.30
O=C1c2ccccc2C(c2ccccc2F)C(=O)N1O (stereo not shown)	Ribonuclease H1	enzyme activity, inhibitor		pIC50	5.33
CCCCCc1ccccc1C/C=C\C/C=C\C/C=C\CCCC(=O)N[C@H](C)CO	CNR2	cAMP, agonist		pEC50	6.17
CCCCCn1nc(C(=O)NC(C)(C)c2cccc(C(N)=O)c2)c2ccccc21	CNR2	ligand displacement, radioligand	cell membranes	pKi	6.60
COc1ccc(-c2cccc(Nc3cc(=O)n(O)c(=O)n3C)c2)cc1	Ribonuclease H1	enzyme activity, inhibitor		pIC50	< 5.00
CC(C)(NC(=O)c1nn(Cc2ccc(C#N)cc2)c2ccccc12)c1cccc(C(N)=O)c1	CNR2	ligand displacement, radioligand	cell membranes	pKi	6.54
CCOC(=O)N[C@@H](CCCNC(=N)N)C(=O)N[C@@H](CCC(N)=O)C(=O)N[C@@H](Cc1ccccc1)C(=O)N[C@@H](CCCNC(=N)N)C(=O)c1nc2ccccc2s1	F10	cell-free assay		pKi	7.82
CCCC[C@H](NC(C)=O)C(=O)N[C@H]1CC(=O)NCCCC[C@@H](C(=O)N2CCC[C@@H]2C(=O)N[C@@H](C(=O)N2CCC[C@@H]2C(N)=O)C(C)C)NC(=O)[C@H](Cc2c[nH]c3ccccc23)NC(=O)[C@H](CCCNC(=N)N)NC(=O)[C@@H](Cc2ccccc2)NC(=O)[C@@H]2CCCN2C1=O	Melanocortin receptor 5 (MC5R, Homo sapiens, UniProt P33032)	cAMP, agonist		pEC50	9.41
O=c1c(-c2ccccc2)c(O)c2cc(-c3cccc(-c4ccccc4)c3)cnc2n1O	Ribonuclease H1	enzyme activity, inhibitor		pIC50	< 5.00
CC(C)(NC(=O)c1nn(CCCCCF)c2ccccc12)c1cccc(C(N)=O)c1	CNR2	ligand displacement, radioligand	cell membranes	pKi	6.89
CS(=O)(=O)N[C@@H](CCC(N)=O)C(=O)N[C@@H](Cc1ccccc1)C(=O)N[C@@H](CCCNC(=N)N)C(=O)c1nc2ccccc2s1	F10	cell-free assay		pKi	7.80
CCCCC/C=C\C/C=C\C/C=C\Cc1ccccc1CCCC(=O)N[C@H](C)CO	CNR2	cAMP, agonist		pEC50	7.90
CC[C@H](C)[C@@H](C(=O)N1CCC[C@H]1c1nccs1)N(C)C(=O)[C@H](CC(C)C)N(C)C(=O)[C@H](Cc1ccc(OC)cc1)N(C)C(=O)/C=C(\C)OC	CNR2	ligand displacement, radioligand		pIC50	5.21
